# Experimental data as given in ChEMBL document CHEMBL1121644, “N-(aminophenyl)oxamic acids and esters as potent, orally active antiallergy agents” (1981).
# Active and inactive are the calls of the source. The calls are words filed in the database; no cut-off is given here.
# How the values were obtained:
# Rattus norvegicus [1] = assay: Antiallergic property in passive cutaneous anaphylaxis (PCA) test in rats upon intraperitoneal administration; assay type: functional; conditions: for ED50: ip
# Summary of the method: (§1)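 Male Sprague-Dawley rats (200 g) were sensitized id on the shaved back with 0.05 mL of a 1:100 dilution of rat anti-ovalbumin IgE serum. After 48 h they were challenged iv with 1.0 mL of 0.8% ovalbumin containing 5 mg Evans blue, and killed 40 min later. Wheal area (mm²) was taken as the longest diameter times its perpendicular. ED50 is the dose halving wheal size versus control, from regression over at least four log-spaced doses with five rats per dose.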
# Rattus norvegicus [2] = assay: Antiallergic property in passive cutaneous anaphylaxis (PCA) test in rats upon oral administration; assay type: functional; summary of the method: as §1
# Rattus norvegicus [3] = assay: Percent inhibition using passive cutaneous anaphylaxis (PCA assay) in rat at 1 mg/kg upon oral administration; assay type: functional
# Summary of the method: (§2)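 Rats (male Sprague-Dawley, 200 g) were passively sensitized id with 0.05 mL of 1:100 IgE antiserum raised against ovalbumin. After a 48-h latency they were challenged iv with 0.8% ovalbumin (1.0 mL) plus 5 mg Evans blue. Skin was reflected 40 min later and stained wheals measured as longest diameter × perpendicular (mm²). Results are percent inhibition of wheal size versus control.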
# Rattus norvegicus [4] = assay: Antiallergic property in passive cutaneous anaphylaxis (PCA) test in rats upon intraperitoneal administration; NA=Not active at 100 mg/kg; assay type: functional, organism-based; set-up: dose 100 mg/kg; summary of the method: as §1
# Rattus norvegicus [5] = assay: Percent inhibition of wheal size in passive cutaneous anaphylaxis (PCA) test at 50 mg/kg upon oral administration; assay type: functional; summary of the method: as §2
# Rattus norvegicus [6] = assay: Percent inhibition of wheal size in passive cutaneous anaphylaxis (PCA) test at 50 mg/kg upon intraperitoneal administration; assay type: functional; conditions: ip; summary of the method: as §2
# Rattus norvegicus [7] = assay: Percent inhibition of wheal size in passive cutaneous anaphylaxis (PCA) test at 50 mg/kg (administered orally); assay type: functional; conditions: po; summary of the method: as §2
# Rattus norvegicus [8] = assay: Antiallergic property in passive cutaneous anaphylaxis (PCA) test in rats upon oral administration; NA=Not active at 100 mg/kg; assay type: functional, organism-based; set-up: dose 100 mg/kg; summary of the method: as §1
SMILES,ED50 (Rattus norvegicus [1]) [mg/kg],ED50 (Rattus norvegicus [2]) [mg/kg],other results
CCOC(=O)C(=O)Nc1cccc(C)c1C#N,5.3,4.6,
CCOC(=O)C(=O)Nc1cccc(F)c1C#N,1.2,59,
CCOC(=O)C(=O)Nc1cccc([N+](=O)[O-])c1C#N,0.4,82,
N#Cc1c(N)cccc1NC(=O)C(=O)O,,,inhibition in vivo at 1 mg/kg (Rattus norvegicus [3]): 21.2%
CCOC(=O)C(=O)Nc1cccc(C(C)C)c1C#N,,,ED50 (Rattus norvegicus [4]): inactive; inhibition in vivo at 50 mg/kg (Rattus norvegicus [5]): 18%
Cc1cccc(NC(=O)C(=O)O)c1C#N,,,inhibition in vivo at 1 mg/kg (Rattus norvegicus [3]): 32.3%
CCOC(=O)C(=O)Nc1ccc([N+](=O)[O-])cc1C#N,,,inhibition in vivo at 50 mg/kg (Rattus norvegicus [6]): 33%
N#Cc1c(NC(=O)C(=O)O)cccc1N1CCOCC1,,,inhibition in vivo at 1 mg/kg (Rattus norvegicus [3]): 14.1%
CCOC(=O)C(=O)Nc1ccc(N(C)C)cc1C#N,1,2.4,
CCOC(=O)C(=O)Nc1cccc(S(C)(=O)=O)c1C#N,,,ED50 (Rattus norvegicus [4]): inactive
CCOC(=O)C(=O)Nc1cccc(N)c1C#N,0.05,0.07,
CCOC(=O)C(=O)Nc1cccc(NC(C)=O)c1C#N,,,inhibition in vivo at 50 mg/kg (Rattus norvegicus [7]): 91%; inhibition in vivo at 50 mg/kg (Rattus norvegicus [6]): 91%
CCNc1cccc(NC(=O)C(=O)OCC)c1C#N,0.03,0.03,
CCOC(=O)C(=O)Nc1cccc(N(C)C)c1C#N,0.2,4.2,
COC(=O)c1cccc(NC(=O)C(=O)O)c1C#N,,,inhibition in vivo at 1 mg/kg (Rattus norvegicus [3]): 24.5%
CN(C)c1cccc(NC(=O)C(=O)O)c1C#N,,,inhibition in vivo at 1 mg/kg (Rattus norvegicus [3]): 54.7%
CCOC(=O)C(=O)Nc1cccc(N(C)C(C)C)c1C#N,0.3,1.2,
CCCCNc1cccc(NC(=O)C(=O)[O-])c1C#N.[Na+],,,% inhibition at 1 mg/kg (Rattus norvegicus [3]): 93.5%
CCOC(=O)C(=O)Nc1cccc(NC)c1C#N,0.2,0.1,
CCOC(=O)C(=O)Nc1cccc(Br)c1C#N,,,ED50 (Rattus norvegicus [4]): inactive
CCOC(=O)C(=O)Nc1cccc(OC)c1C#N,5.3,55.5,
CCOC(=O)C(=O)Nc1c(C#N)cccc1N(C)C,,,ED50 (Rattus norvegicus [4]): inactive
CCOC(=O)C(=O)Nc1cccc(N(C)CC)c1C#N,0.3,0.5,

SMILES,ED50 (Rattus norvegicus [1]) [mg/kg],ED50 (Rattus norvegicus [2]) [mg/kg],other results
CCOC(=O)C(=O)Nc1cccc(N2CCN(C)CC2)c1C#N.Cl,0.04,10.3,
CCOC(=O)C(=O)Nc1cccc(N2CCCC2)c1C#N,,,inhibition in vivo at 50 mg/kg (Rattus norvegicus [5]): 83%; inhibition in vivo at 50 mg/kg (Rattus norvegicus [6]): 83%
CCCCCOc1cccc(NC(=O)C(=O)OCC)c1C#N,,,Inhibition (Rattus norvegicus [1]): 25%
CCOC(=O)C(=O)Nc1cccc(OC(C)C)c1C#N,2,1,
O=C([O-])c1cc(=O)c2c(OCC(O)COc3cccc4oc(C(=O)[O-])cc(=O)c34)cccc2o1.[Na+].[Na+] [CROMOLYN SODIUM],8,,ED50 (Rattus norvegicus [8]): inactive
CCOC(=O)C(=O)Nc1ccc(C(F)(F)F)c(N2CCOCC2)c1C#N,0.1,> 100,
CCOC(=O)C(=O)Nc1ccccc1C#N,0.4,2.9,
CCN(C)c1cccc(NC(=O)C(=O)O)c1C#N,,,inhibition in vivo at 1 mg/kg (Rattus norvegicus [3]): 56.3%
CCOC(=O)C(=O)Nc1cccc(N2CCOCC2)c1C#N,1.2,6.3,
CCNc1cccc(NC(=O)C(=O)O)c1C#N,,,inhibition in vivo at 1 mg/kg (Rattus norvegicus [3]): 58.9%
CCOC(=O)C(=O)Nc1ccc(N)cc1C#N,1,8.8,
CCCCNc1cccc(NC(=O)C(=O)OCC)c1C#N,0.3,0.3,
CC(C)Oc1cccc(NC(=O)C(=O)O)c1C#N,,,inhibition in vivo at 1 mg/kg (Rattus norvegicus [3]): 75.1%
CCOC(=O)C(=O)Nc1cccc(N(CC)CC)c1C#N,0.7,0.9,
CCCNc1cccc(NC(=O)C(=O)[O-])c1C#N.[Na+],,,% inhibition at 1 mg/kg (Rattus norvegicus [3]): 83.1%
CCOC(=O)C(=O)Nc1cccc(Cl)c1C#N,,,inhibition in vivo at 50 mg/kg (Rattus norvegicus [6]): 56%
CNc1cccc(NC(=O)C(=O)[O-])c1C#N.[Na+],,0.07,inhibition in vivo at 1 mg/kg (Rattus norvegicus [3]): 96%
CCCNc1cccc(NC(=O)C(=O)OCC)c1C#N,0.5,0.7,
CCOC(=O)C(=O)Nc1cc(N(C)C)ccc1C#N,1.9,> 100,
CCOC(=O)C(=O)Nc1cccc(C(=O)OC)c1C#N,1.2,0.8,
CCN(CC)c1cccc(NC(=O)C(=O)O)c1C#N,,,inhibition in vivo at 1 mg/kg (Rattus norvegicus [3]): 99.2%
CCOC(=O)C(=O)Nc1cccc(N2CCCCC2)c1C#N,2.2,,ED50 (Rattus norvegicus [8]): inactive
